Source: article PMC4148169 (Journal of Medicinal Chemistry, 2014)
Structures can show the parent of a compound that is named as a salt. Where two headings read alike, the source gives them in different places. Blank lines part the entries; values can stand above or below the molecule they belong to.

Experiments:
[1] = system: human 3A4; conditions: cited from earlier work
[2] = cited from earlier work
[3] = biological target: CYP3A4 (Homo sapiens, UniProt P08684); test: CYP inhibition in human liver microsomes, 3A4; assay type: in vitro ADME
[4] = system: T. cruzi Y luc strain; assay type: in vivo, Trypanosoma cruzi; conditions: posaconazole 20 mg/kg, ip, bid, 4 days; two independent experiments (A, B)
[5] = biological target: CYP2D6 (Homo sapiens, UniProt P10635); test: CYP inhibition in human liver microsomes, 2D6; assay type: in vitro ADME
[6] = biological target: CYP2C9 (Homo sapiens, UniProt P11712); test: CYP inhibition in human liver microsomes, 2C9; assay type: in vitro ADME
[7] = biological target: T1, CYP1A2 (Homo sapiens, UniProt P05177); test: CYP inhibition in human liver microsomes, 1A2; assay type: in vitro ADME
T1 sequence (P05177 1-516): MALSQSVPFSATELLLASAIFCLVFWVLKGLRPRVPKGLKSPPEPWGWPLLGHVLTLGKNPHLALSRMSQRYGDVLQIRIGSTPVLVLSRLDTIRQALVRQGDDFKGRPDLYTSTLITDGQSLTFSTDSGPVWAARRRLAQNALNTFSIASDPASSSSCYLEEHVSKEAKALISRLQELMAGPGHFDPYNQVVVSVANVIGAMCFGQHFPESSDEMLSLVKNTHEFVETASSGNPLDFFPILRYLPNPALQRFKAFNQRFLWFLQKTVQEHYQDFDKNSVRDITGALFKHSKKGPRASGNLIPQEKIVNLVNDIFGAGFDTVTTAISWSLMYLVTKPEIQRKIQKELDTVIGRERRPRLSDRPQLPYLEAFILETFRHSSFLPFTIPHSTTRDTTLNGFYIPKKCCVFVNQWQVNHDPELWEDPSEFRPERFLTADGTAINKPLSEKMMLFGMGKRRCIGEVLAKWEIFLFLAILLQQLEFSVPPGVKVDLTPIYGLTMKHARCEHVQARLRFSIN

[8] = Single dose PK; assay type: in vivo; conditions: female, Swiss Webster, mouse, plasma, po, 50 mg/kg
Procedure, shortened: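 Eight-week-old female Swiss Webster mice were given one oral gavage dose of 50 mg/kg, formulated at 10 mg/mL in 20% solutol/80% water. Nine mice were dosed, with n = 3 plasma samples at about 0.25, 0.5, 1, 2, 4, 6, 8, 12 and 24 h. Plasma protein was precipitated with 5 volumes of acetonitrile and filtered through 0.2 μm, then quantified by LC-MS/MS.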

[9] = system: 2C9; conditions: read-out: IC50 toward 2C9; cited from earlier work
[10] = Solubility in oral dosing vehicles; assay type: physicochemical; conditions: oral dosing vehicle
[11] = read-out: IC50 against human 3A4, ref 35
[12] = read-out: IC50 against human 3A4, ref 67

Chain of CYP2D6 (P10635 whole entry): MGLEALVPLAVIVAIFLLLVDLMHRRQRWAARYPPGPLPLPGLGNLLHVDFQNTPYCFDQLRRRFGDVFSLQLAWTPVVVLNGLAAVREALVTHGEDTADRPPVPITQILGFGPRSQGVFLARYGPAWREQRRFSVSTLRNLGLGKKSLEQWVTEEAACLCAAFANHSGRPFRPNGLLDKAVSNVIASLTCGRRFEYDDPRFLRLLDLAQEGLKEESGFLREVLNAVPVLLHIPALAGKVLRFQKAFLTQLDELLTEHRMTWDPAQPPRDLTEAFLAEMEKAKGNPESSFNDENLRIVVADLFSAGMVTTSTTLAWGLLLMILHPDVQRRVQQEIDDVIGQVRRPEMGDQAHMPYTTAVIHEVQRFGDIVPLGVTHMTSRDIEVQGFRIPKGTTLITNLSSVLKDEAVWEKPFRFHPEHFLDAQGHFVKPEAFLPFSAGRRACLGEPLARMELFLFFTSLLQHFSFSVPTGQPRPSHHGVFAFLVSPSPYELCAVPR
Chain of CYP3A4 (P08684 whole entry): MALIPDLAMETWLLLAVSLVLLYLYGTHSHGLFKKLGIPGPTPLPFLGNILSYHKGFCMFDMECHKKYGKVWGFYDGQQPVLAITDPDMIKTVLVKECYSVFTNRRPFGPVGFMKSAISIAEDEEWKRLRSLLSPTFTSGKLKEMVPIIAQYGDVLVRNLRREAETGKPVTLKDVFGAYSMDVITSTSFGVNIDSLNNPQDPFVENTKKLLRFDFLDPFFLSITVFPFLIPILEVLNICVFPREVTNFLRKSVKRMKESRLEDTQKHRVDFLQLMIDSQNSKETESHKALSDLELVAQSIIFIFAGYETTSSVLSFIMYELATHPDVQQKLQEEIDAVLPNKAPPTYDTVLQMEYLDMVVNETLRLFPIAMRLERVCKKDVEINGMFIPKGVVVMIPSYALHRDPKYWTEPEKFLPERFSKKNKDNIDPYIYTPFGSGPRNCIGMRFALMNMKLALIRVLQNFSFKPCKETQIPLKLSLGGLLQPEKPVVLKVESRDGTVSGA
Chain of CYP2C9 (P11712 whole entry): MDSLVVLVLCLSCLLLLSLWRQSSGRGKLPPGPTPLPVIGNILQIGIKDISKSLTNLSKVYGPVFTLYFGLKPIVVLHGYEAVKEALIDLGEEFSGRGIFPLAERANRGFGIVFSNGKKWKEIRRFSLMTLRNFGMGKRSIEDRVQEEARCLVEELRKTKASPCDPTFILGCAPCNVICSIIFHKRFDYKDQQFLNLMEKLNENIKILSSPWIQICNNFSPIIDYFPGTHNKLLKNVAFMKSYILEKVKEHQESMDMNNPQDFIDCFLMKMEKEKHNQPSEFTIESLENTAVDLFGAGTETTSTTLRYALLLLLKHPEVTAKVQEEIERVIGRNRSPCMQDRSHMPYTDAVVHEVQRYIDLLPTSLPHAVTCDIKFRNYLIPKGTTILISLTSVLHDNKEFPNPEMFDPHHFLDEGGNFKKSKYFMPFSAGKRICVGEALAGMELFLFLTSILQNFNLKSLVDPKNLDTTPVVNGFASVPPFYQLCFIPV

Compound: CC(=O)N1CCN(c2ccc(OCC3COC(Cn4ccnc4)(c4ccc(Cl)cc4Cl)O3)cc2)CC1 (stereo not shown) [ketoconazole]
IC50 [1, 11]: 40 nM | IC50 [1, 12]: 8 nM

Compound: CCO.C[C@@H](c1nc(-c2ccc(C#N)cc2)cs1)[C@@](Cn1cncn1)(OCOP(=O)(O)O)c1ccc(F)cc1F.NCCCC[C@H](N)C(=O)O [E1224]
half-life in humans [2]: measured in days

inhibition at 1 µM [3]: 68% | inhibition at 1 µM [5]: -9% | inhibition at 1 µM [6]: -3% | inhibition at 1 µM [7]: -11%
Compound: CC[C@@H]([C@H](C)O)n1ncn(-c2ccc(N3CCN(c4ccc(OC[C@@H]5CO[C@@](Cn6cncn6)(c6ccc(F)cc6F)C5)cc4)CC3)cc2)c1=O [Posaconazole]
inhibition of parasitemia, positive control [4]: 94–99% | half-life in humans [2]: measured in days | IC50 [1, 11]: 350 nM | IC50 [1, 12]: 120 nM

half-life [8]: < 3.3 h
Compound: O=C(N[C@H](Cc1c[nH]c2ccccc12)C(=O)Nc1ccncc1)c1ccc(-c2ccc(F)c(F)c2)cc1F [compound 2, (R)-N-(3-(1H-Indol-3-yl)-1-oxo-1-(pyridin-4-ylamino)propan-2-yl)-3,3′,4′-trifluoro-[1,1′-biphenyl]-4-carboxamide]

Compound: O=C([C@@H](c1ccc(Cl)cc1)c1cccnc1)N1CCN(c2ccc(C(F)(F)F)cc2)CC1 [EPL-BS1246]
IC50 [9]: 8000 to 9000 nM | IC50 ([1]; read-out: IC50 toward 3A4): ≥ 20000 nM

solubility in 20% HPβCD [10]: fully soluble
Compound: O=C(N[C@H](Cc1c[nH]c2ccccc12)C(=O)Nc1ccncc1)c1ccc(-c2ccc(F)c(Cl)c2)cc1F [compound 7, (R)-N-(3-(1H-Indol-3-yl)-1-oxo-1-(pyridin-4-ylamino)propan-2-yl)-3′-chloro-3,4′-difluoro-[1,1′-biphenyl]-4-carboxamide hydrochloride]

half-life [8]: < 3.3 h
Compound: O=C(N[C@H](Cc1c[nH]c2ccccc12)C(=O)Nc1ccncc1)c1ccc(-c2ccc(F)c(C(F)(F)F)c2)cc1F [compound 6, (R)-N-(3-(1H-Indol-3-yl)-1-oxo-1-(pyridin-4-ylamino)propan-2-yl)-3,4′-difluoro-3′-(trifluoromethyl)-[1,1′-biphenyl]-4-carboxamide]
